Measurements from different studies.
Sample: plasma

| Structure (SMILES) | test system | setting | AUC(0-inf) |
| --- | --- | --- | --- |
| CN1CCN(C(=O)CN[C@@H]2C[C@H]2c2ccc(OCc3ccccc3)cc2)CC1 | mouse | intraperitoneal, 10 mg/kg | 1.72 µg·h/mL |
| CC(C)(C)c1ccc(O)c(CN(Cc2cc(C(C)(C)C)ccc2O)C2CCC(NC(N)=O)CC2)c1 (stereo not shown) | male C57BL/6 mouse | intraperitoneal, 10 mg/kg, single dose | 10.8 µg·h/mL |
| COc1ccc2c(=O)cc(-c3ccccc3)oc2c1O | male CD-1 mouse | oral, 50 mg/kg | 0.00167 µg·h/mL |
| CCc1cc(C(=O)NC)c2nccc(N3CCc4c(cc(Cn5ccnc5)cc4-c4cn(C)nc4C(F)(F)F)C3=O)c2c1 | male CD-1 mouse | oral, 50 mg/kg | 122 µg·h/mL |
| CC[C@H](C)[C@@H]1NC(=O)[C@@](C)(NC(=O)[C@H](CCCNC(=N)N)NC(=O)[C@H](CC(C)C)NC(=O)[C@@H](NC(=O)[C@H](CCC(N)=O)NC(=O)[C@H](CC(C)C)NC(C)=O)[C@@H](C)O)CCCC=CCCC[C@@](C)(C(=O)N[C@@H](CC(C)C)C(=O)N[C@@H](Cc2ccc3ccccc3c2)C(N)=O)NC(=O)[C@H](CCCNC(=N)N)NC(=O)[C@H](CCC(N)=O)NC1=O | male BALB/c mouse | intraperitoneal, 5 mg/kg | 102 µg·h/mL |
| O=S(=O)(c1ccc(-c2ccc3nccc(Nc4ccncn4)c3c2)cc1)N1CCOCC1 | female BALB/c mouse | intraperitoneal, 10 mg/kg | 9.52 µg·h/mL |
| COc1ccc2nc(-c3ccccn3)c(N(C)c3ccc(F)cc3)n2c1 | male CD-1 mouse | oral, 50 mg/kg, fasted | 0.969 µg·h/mL |
| COc1nc(-c2cc(C)c(N[C@@H](C)c3ccc(F)cc3)nn2)ccc1-n1cnc(C)c1 | male CD-1 mouse | intravenous, 1 mg/kg, single dose | 4.28 µg·h/mL |
| CNCCN(C)c1cc(C#N)cc(CCc2cc(C)cc(N)n2)c1 | male BALB/c mouse | intravenous, 2 mg/kg | 0.181 µg·h/mL |
| CCc1cc(OC)c2nccc(N3CCc4c(cc(Cn5ccnc5)cc4-c4cn(C)nc4C(F)(F)F)C3=O)c2c1 | male CD-1 mouse | oral, 50 mg/kg | 108 µg·h/mL |
| COc1cc2c(Nc3ccc(Cl)c(Cl)c3F)ncnc2cc1OC[C@@H]1C[C@@H]2CN(C)C[C@@H]2C1 | FVB mouse | oral, 70 mg/kg, single dose | 83 µg·h/mL |
| COc1nc(-c2cc(C)c(N[C@@H](C)c3cc(F)cc(F)c3)nn2)ccc1-n1cnc(C)c1 | male CD-1 mouse | intravenous, 1 mg/kg, single dose | 2.07 µg·h/mL |
| COc1cc(OC)c2nccc(N3CCc4c(cc(Cn5ccnc5)cc4-c4cn(C)nc4C(F)(F)F)C3=O)c2c1 | male CD-1 mouse | oral, 50 mg/kg | 60.6 µg·h/mL |
| CN1C(=O)c2ccccc2[S@+]([O-])c2ccc(C(=O)NCCc3cccs3)cc21 | male C57BL/6 mouse | intraperitoneal, 30 mg/kg, single dose | 7.84 µg·h/mL |
| Cc1cc(Nc2ccc(S(F)(F)(F)(F)F)cc2)n2ncnc2n1 | male Swiss mouse | oral, 100 mg/kg, single dose | 942 µM·h |
| COc1ccc2nccc(N3CCc4c(cc(Cn5ccnc5)cc4-c4cn(C)nc4C(F)(F)F)C3=O)c2c1 | male CD-1 mouse | oral, 10 mg/kg | 2.1 µg·h/mL |
| CC=Cc1ccc(O)c(OC)c1 | mouse | intranasal, 100 mg/kg | 10.1 µg·h/mL |
| CC(C)(Nc1nc(-c2ccccn2)nc2ccccc12)c1ccccn1 | female BALB/c mouse | intravenous, 1 mg/kg | 1.46 µg·h/mL |
| CNC(=O)c1cc(OC)cc2c(N3CCc4c(cc(Cn5ccnc5)cc4-c4cn(C)nc4C(F)(F)F)C3=O)ccnc12 | male CD-1 mouse | oral, 50 mg/kg | 145 µg·h/mL |
| Cc1nc(-c2cnc(NC(C)C)n(C)c2=O)ccc1Oc1ccnc(-c2cnn(C)c2)c1 | female mouse | oral, 15 mg/kg, single dose | 127 µg·h/mL |
| Cc1ccc(NC(=O)c2ccc(CN3CCN(C)CC3)cc2)cc1Nc1nccc(-c2cncc(-c3oncc3C)c2)n1 | male C57BL/6 mouse | oral, 100 mg/kg/day | 38 µg·h/mL |
| Cc1ccc2cncc(N3CCc4c(cc(Cn5ccnc5)cc4-c4cn(C)nc4C(F)(F)F)C3=O)c2c1 | male CD-1 mouse | intravenous, 3 mg/kg | 3.87 µg·h/mL |
